In ChEMBL document CHEMBL1142259, “Design and synthesis of novel potent and selective integrin alphanubeta3 antagonists--novel synthetic routes to isoquinolinone, benzoxazinone, and quinazolinone acetates” (Bioorg Med Chem Lett, 2008):

Tests used:
[1] = Apparent permeability across human Caco-2 cells; format: ADME, cell-based
How it was run: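 Apparent permeability coefficient (Papp) measured in Caco-2 monolayers. n = 2, intra-assay variation <20%. Papp >2e-7 cm/s is classed as medium transport and >2e-6 cm/s as high transport.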

[2] = biological target: Integrin alpha-IIb/beta-3 (Homo sapiens, UniProt P05106+P08514); test: Displacement of fibrinogen from integrin alpha2bbeta3 receptor; format: protein-complex assay
How it was run: (§1)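 Ligand displacement from the isolated integrin receptor: vitronectin for αvβ3 and fibrinogen for αIIbβ3. IC50 reported as the mean of three experiments. Intra-assay variation <10%; inter-assay variation < factor 2.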

[3] = biological target: Integrin alpha-5/beta-1 (Homo sapiens) (UniProt P05556+P08648); test: Inhibition of integrin alpha5beta1 receptor mediated cellular binding to fibronectin at 10 uM; format: protein-complex assay
Integrin alpha-V/beta-3 = Integrin alpha-V/beta-3 (Homo sapiens, UniProt P05106+P06756); test: Displacement of vitronectin from integrin alphavbeta3 receptor; format: protein-complex assay; how it was run: as §1
Integrin alpha-V/beta-3, sequence (P05106 27-788 limits assumed): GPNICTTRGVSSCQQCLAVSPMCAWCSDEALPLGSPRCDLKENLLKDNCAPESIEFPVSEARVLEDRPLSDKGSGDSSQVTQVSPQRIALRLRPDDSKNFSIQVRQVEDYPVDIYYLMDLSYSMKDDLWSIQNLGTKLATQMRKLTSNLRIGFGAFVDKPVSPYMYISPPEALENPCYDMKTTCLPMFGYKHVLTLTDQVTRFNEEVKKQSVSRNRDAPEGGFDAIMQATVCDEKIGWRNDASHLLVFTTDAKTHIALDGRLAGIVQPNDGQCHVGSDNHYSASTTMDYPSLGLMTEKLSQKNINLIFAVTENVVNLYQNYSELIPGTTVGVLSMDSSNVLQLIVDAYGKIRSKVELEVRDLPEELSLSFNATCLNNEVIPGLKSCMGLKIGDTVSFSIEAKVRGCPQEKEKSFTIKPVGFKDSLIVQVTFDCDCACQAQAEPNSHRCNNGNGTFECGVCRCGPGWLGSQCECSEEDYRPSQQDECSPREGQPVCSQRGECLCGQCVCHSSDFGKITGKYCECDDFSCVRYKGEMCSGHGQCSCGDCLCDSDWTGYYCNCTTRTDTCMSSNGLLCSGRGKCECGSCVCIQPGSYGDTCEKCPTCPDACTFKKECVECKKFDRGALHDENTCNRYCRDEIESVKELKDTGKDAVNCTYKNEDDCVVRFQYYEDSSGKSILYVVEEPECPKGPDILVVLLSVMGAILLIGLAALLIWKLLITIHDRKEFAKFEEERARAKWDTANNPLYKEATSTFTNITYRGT
Integrin alpha-V/beta-3, sequence (P06756 31-889 limits assumed): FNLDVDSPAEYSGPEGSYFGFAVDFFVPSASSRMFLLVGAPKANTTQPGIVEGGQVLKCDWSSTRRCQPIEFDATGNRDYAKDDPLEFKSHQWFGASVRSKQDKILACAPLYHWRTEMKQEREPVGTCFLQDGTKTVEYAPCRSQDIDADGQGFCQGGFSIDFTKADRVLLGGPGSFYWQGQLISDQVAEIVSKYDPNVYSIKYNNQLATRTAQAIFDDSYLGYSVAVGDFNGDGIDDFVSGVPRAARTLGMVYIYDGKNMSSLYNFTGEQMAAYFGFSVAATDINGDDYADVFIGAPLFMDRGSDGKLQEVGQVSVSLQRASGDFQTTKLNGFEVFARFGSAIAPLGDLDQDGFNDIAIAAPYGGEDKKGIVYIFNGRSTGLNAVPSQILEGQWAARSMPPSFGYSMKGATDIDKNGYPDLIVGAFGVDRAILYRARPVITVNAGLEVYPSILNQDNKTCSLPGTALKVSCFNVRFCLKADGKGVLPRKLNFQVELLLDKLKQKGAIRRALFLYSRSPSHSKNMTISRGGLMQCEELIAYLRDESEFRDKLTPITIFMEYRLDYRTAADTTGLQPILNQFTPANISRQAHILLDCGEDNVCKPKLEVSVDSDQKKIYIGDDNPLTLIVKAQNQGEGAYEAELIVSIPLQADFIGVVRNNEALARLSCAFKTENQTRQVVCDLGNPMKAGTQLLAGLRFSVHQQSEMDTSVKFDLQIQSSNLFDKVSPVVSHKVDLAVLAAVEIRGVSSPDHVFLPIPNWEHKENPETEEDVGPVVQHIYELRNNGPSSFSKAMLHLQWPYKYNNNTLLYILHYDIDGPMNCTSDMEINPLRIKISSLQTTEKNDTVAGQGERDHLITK
Integrin alpha-V/beta-3, sequence (P06756 891-1048 limits assumed): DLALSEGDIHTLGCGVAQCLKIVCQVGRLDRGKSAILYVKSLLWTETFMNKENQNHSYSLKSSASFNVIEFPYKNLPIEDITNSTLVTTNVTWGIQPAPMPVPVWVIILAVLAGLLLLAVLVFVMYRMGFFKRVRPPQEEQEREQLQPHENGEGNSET

Integrin alpha-IIb/beta-3, sequence (P05106 27-788 limits assumed): as the sequence (P05106 27-788 limits assumed) above
Integrin alpha-IIb/beta-3, sequence (P08514 32-887 limits assumed): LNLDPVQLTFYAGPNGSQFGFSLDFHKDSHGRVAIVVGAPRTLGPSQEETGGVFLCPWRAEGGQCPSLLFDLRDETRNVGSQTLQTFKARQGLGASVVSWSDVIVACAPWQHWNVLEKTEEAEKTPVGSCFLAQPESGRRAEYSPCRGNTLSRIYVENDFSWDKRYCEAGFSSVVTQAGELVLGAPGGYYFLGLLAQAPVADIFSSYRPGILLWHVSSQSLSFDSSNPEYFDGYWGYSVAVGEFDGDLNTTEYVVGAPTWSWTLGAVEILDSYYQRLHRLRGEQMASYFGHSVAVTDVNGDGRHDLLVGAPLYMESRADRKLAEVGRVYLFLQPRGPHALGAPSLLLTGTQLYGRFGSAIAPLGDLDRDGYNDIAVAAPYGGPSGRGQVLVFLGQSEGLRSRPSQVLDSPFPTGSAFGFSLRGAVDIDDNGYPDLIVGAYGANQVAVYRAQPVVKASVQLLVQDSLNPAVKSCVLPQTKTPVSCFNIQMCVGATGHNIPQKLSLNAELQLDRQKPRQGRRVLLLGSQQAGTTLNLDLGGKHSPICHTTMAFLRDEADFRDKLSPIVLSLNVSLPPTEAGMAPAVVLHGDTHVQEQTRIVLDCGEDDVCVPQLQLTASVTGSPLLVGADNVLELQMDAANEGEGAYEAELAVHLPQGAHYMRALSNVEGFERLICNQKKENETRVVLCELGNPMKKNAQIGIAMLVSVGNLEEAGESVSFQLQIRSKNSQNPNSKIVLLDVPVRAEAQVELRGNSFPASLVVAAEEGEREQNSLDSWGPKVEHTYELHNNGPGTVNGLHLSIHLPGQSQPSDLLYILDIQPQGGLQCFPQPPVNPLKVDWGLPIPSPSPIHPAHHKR
Integrin alpha-IIb/beta-3, sequence (P08514 891-1039 limits assumed): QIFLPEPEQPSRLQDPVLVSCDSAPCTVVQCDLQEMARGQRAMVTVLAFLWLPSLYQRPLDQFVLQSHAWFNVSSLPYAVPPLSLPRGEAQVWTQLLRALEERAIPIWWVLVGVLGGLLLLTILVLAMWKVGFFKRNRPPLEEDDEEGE

| Compound | IC50 (Integrin alpha-V/beta-3) | also measured |
| --- | --- | --- |
| O=C(O)CC1OC(=O)N(CC(=O)NCc2ccc(Nc3nc4ccccc4[nH]3)cc2)c2ccccc21 (centres undefined) | 4.2 nM | Papp [1]: 3.48 ×10⁻⁶ cm/s; IC50 [2]: > 10000 nM; inhibition [3]: 8% |
| O=C(O)CC1CCC(=O)N(CC(=O)NCC2CCC(Nc3nc4ccccc4[nH]3)CC2)c2ccccc21 (centres undefined) | 1.5 nM |  |
| O=C(O)CCC1CC(=O)N(CC(=O)NCc2ccc(Nc3nc4ccccc4[nH]3)cc2)c2ccccc21 (centres undefined) | 5000 nM |  |
| O=C(O)CC1NC(=O)N(CC(=O)NCC2CCC(Nc3nc4ccccc4[nH]3)CC2)c2ccccc21 (trans isomer) | 13 nM |  |
| O=C(O)CCc1cc(=O)n(CC(=O)NCc2ccc(Nc3nc4ccccc4[nH]3)cc2)c2ccccc12 | 500 nM |  |
| O=C(O)CC1CCN(CC(=O)NCc2ccc(Nc3nc4ccccc4[nH]3)cc2)C(=O)c2ccccc21 (centres undefined) | 122 nM |  |
| O=C(O)CC1NC(=O)N(CC(=O)NCc2ccc(Nc3nc4ccccc4[nH]3)cc2)c2ccccc21 (centres undefined) | 37 nM |  |
| O=C(O)CCc1cc(=O)n(CC(=O)NCC2CCC(Nc3nc4ccccc4[nH]3)CC2)c2ccccc12 (trans isomer) | 1000 nM |  |
| O=C(O)CC1CN(CC(=O)NCc2ccc(Nc3nc4ccccc4[nH]3)cc2)C(=O)c2ccccc21 (centres undefined) | 10000 nM |  |

Continued by falling IC50 (Integrin alpha-V/beta-3), values first:

| IC50 (Integrin alpha-V/beta-3) | Compound | also measured |
| --- | --- | --- |
| 10000 nM | O=C(O)CC1CN(CC(=O)NCC2CCC(Nc3nc4ccccc4[nH]3)CC2)C(=O)c2ccccc21 (trans isomer) |  |
| 50 nM | O=C(O)Cc1cc(=O)n(CC(=O)NCc2ccc(Nc3nc4ccccc4[nH]3)cc2)c2ccccc12 |  |
| 50 nM | O=C(O)CC1CC(=O)N(CC(=O)NCc2ccc(Nc3nc4ccccc4[nH]3)cc2)c2ccccc21 (centres undefined) |  |
| 27 nM | O=C(O)CCC1CC(=O)N(CC(=O)NCC2CCC(Nc3nc4ccccc4[nH]3)CC2)c2ccccc21 (centres undefined) |  |
| 11 nM | O=C(O)CC1CCN(CC(=O)NCC2CCC(Nc3nc4ccccc4[nH]3)CC2)C(=O)c2ccccc21 (centres undefined) |  |
| 10 nM | O=C(O)Cc1cc(=O)n(CC(=O)NCC2CCC(Nc3nc4ccccc4[nH]3)CC2)c2ccccc12 (centres undefined) |  |
| 7.4 nM | O=C(O)CC1CC(=O)N(CC(=O)NCC2CCC(Nc3nc4ccccc4[nH]3)CC2)c2ccccc21 (trans isomer) |  |
| 4.4 nM | O=C(O)CC1CCC(=O)N(CC(=O)NCc2ccc(Nc3nc4ccccc4[nH]3)cc2)c2ccccc21 (centres undefined) |  |
| 0.7 nM | O=C(O)CC1OC(=O)N(CC(=O)NCC2CCC(Nc3nc4ccccc4[nH]3)CC2)c2ccccc21 (centres undefined) | Papp [1]: 3.23 ×10⁻⁶ cm/s; IC50 [2]: > 10000 nM; inhibition [3]: 25% |
